Assay results: ChEMBL document CHEMBL1145335, “Nonpeptide inhibitors of measles virus entry” (J Med Chem, 2006)
Active and inactive are the calls of the source. The calls are words filed in the database; no cut-off is given here.

Columns and labels:
[1] = system: Measles morbillivirus; assay: Antiviral activity against wild type Measles virus Edmonston in Vero-CD150w cells by cytopathicity assay; assay type: functional, organism-based
Procedure, shortened: (§1)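 Cells infected with MV Edmonston at MOI 0.2 pfu/cell in the presence of 2-fold compound dilutions, starting at 75–300 µM and ending at 0.3–1.2 µM. Two to four replicates per concentration; DMSO ≤0.1% with matched DMSO controls. Virus-induced cytopathicity was read at 96 h post-infection by nonradioactive proliferation assay. IC50 was taken from dose-response curves of replicate averages.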

[2] = system: Vero; assay: Selectivity index, CC50 for Vero-CD150w cells/IC50 for Measles virus Edmonston; assay type: functional
Procedure, shortened: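 Ratio of CC50 to IC50. CC50: 2-fold dilutions from 600 µM, 36–40 h exposure, proliferation read-out, two independent replicates. IC50: suppression of cytopathicity at MOI 0.2 pfu/cell, 96 h, proliferation read-out, from dose-response curves of replicate averages.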

[3] = system: Vero; assay: Cytotoxicity against Vero-CD150w cells; assay type: functional; settings: Chlorocebus sabaeus
Procedure, shortened: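 Uninfected cells were exposed to 2-fold compound dilutions from 600 µM down to 2.3 µM for 36 to 40 h. Remaining proliferation was then measured over 1 h by nonradioactive proliferation assay. CC50 comes from two independent replicates.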

[4] = system: Measles morbillivirus; assay: Antiviral activity against Measles virus variant in Vero-CD150w cells by cytopathicity assay; assay type: functional, organism-based
Procedure, shortened: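 MV variant carrying an F-protein point mutation at position 462. Cells infected at MOI 0.2 pfu/cell with 2-fold compound dilutions starting at 75–300 µM, in 2–4 replicates, with DMSO at most 0.1% and DMSO-matched controls. Cytopathicity quantified at 96 h post-infection by a nonradioactive proliferation assay. IC50 taken from dose-response curves of replicate averages.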

[5] = system: Measles morbillivirus; assay: Antiviral activity against wild type Measles virus Edmonston in Vero-CD150w cells upto 100 uM by cytopathicity assay; assay type: functional, organism-based; procedure, shortened: as §1
[6] = system: Measles morbillivirus; assay: Antiviral activity against wild type Measles virus Edmonston in Vero-CD150w cells at >75 uM by cytopathicity assay; assay type: functional, organism-based; procedure, shortened: as §1
[7] = Measles morbillivirus, Edmonston, Vero-CD150w, read-out: IC50

IC50 [1, 7]	IC50 ([1]; vero-cd150w)	Compound	Selectivity index [2]	CC50 [3]	IC50 [4]	Activity [5]	Activity [6]
> 100 µM		COc1ccc(CC(=O)Nc2cc([N+](=O)[O-])ccc2O)cc1	<6	600 µM			
55 µM		Nc1cc(NC(=O)Cc2ccccc2)cc(C(=O)O)c1	>11	> 600 µM			
47 µM		O=C(Cc1ccccc1)Nc1cc([N+](=O)[O-])ccc1O	10	450 µM			
135 µM		Nc1ccc(NC(=O)Cc2ccccc2)cc1	>4	> 600 µM			
8.5 µM		O=C(Cc1ccccc1)Nc1cccc([N+](=O)[O-])c1	>71	> 600 µM			
> 100 µM		O=C(Cc1ccccc1)Nc1cc(C(F)(F)F)ccc1O		> 600 µM			
9 µM		O=C(Cc1ccc(F)cc1)Nc1cccc([N+](=O)[O-])c1					
> 100 µM		O=C(COc1ccccc1)Nc1ccc([N+](=O)[O-])cc1O		> 600 µM			
> 75 µM		O=C(Cc1ccccn1)Nc1cccc([N+](=O)[O-])c1					
23 µM		Nc1cc(C(=O)NCc2ccccc2)cc([N+](=O)[O-])c1					
> 100 µM		COc1cccc(CC(=O)Nc2cc([N+](=O)[O-])ccc2O)c1		> 600 µM			
> 75 µM		O=C(Cc1ccncc1)Nc1cccc([N+](=O)[O-])c1					
66 µM		COC(=O)c1ccc(O)c(NC(=O)Cc2ccccc2)c1	>9	> 600 µM			
		Nc1cc(CO)cc(NC(=O)Cc2ccccc2)c1				inactive	
		Nc1ccc(CO)c(NC(=O)Cc2ccccc2)c1				inactive	
75 µM		Nc1ccc(NC(=O)Cc2ccccc2)c(O)c1	>8	> 600 µM			
60 µM		O=C(Cc1ccccc1)Nc1ccccc1C(=O)O	>10	> 600 µM			
47 µM		O=C(Cc1cccc(F)c1)Nc1cccc([N+](=O)[O-])c1					

IC50 [1, 7]	IC50 ([1]; vero-cd150w)	Compound	Selectivity index [2]	CC50 [3]	IC50 [4]	Activity [5]	Activity [6]
> 300 µM		O=[N+]([O-])c1ccc(O)c(NS(=O)(=O)Cc2ccccc2)c1					
109 µM		O=C(Cc1ccccc1)Nc1ccc(F)cn1	>6	> 600 µM			
16 µM		O=C(Cc1ccccc1)Nc1ccc([N+](=O)[O-])cc1	34	550 µM			
25 µM		O=C(Cc1ccccc1)Nc1cccc(O)c1	>24	> 600 µM			
> 100 µM		Nc1cc(N)cc(NC(=O)Cc2ccccc2)c1					
> 300 µM		O=C(Cc1ccccc1I)Nc1cccc([N+](=O)[O-])c1					
	Not Active	Nc1ccc(NC(=O)COc2ccccc2)c(O)c1					
63 µM		O=C(Cc1ccccc1)Nc1ccc(O)c([N+](=O)[O-])c1	>10	> 600 µM			
> 100 µM		O=C(Cc1ccccc1)Nc1ccc(F)c([N+](=O)[O-])c1	<5	450 µM			
		O=C(Cc1ccccc1F)Nc1cccc([N+](=O)[O-])c1					inactive
> 100 µM		O=C(COc1ccccc1)Nc1cc([N+](=O)[O-])ccc1O	<6	600 µM			
127 µM		NC(=O)c1ccc(O)c(NC(=O)Cc2ccccc2)c1	>5	> 600 µM			
> 100 µM		O=C(Cc1ccccc1)Nc1ccccc1[N+](=O)[O-]		> 600 µM			
> 75 µM		O=C(Cc1cccnc1)Nc1cccc([N+](=O)[O-])c1					
68 µM		O=C(Cc1ccccc1)Nc1cc([N+](=O)[O-])ccc1OC(=O)Cc1ccccc1	1	75 µM			
> 75 µM		O=C(Cc1ccc(I)cc1)Nc1cccc([N+](=O)[O-])c1					
> 300 µM		O=C(Cc1cccc(I)c1)Nc1cccc([N+](=O)[O-])c1					
18 µM		NC(=O)c1cc(N)cc(NC(=O)Cc2ccccc2)c1	>33	> 600 µM			

Compound	IC50 [1, 7]	IC50 ([1]; vero-cd150w)	Selectivity index [2]	CC50 [3]	IC50 [4]	Activity [5]	Activity [6]
O=C(Cc1ccccc1)Nc1cc(C(=O)O)cc([N+](=O)[O-])c1	5 µM		>120	> 600 µM	> 150 µM		
O=C(Cc1ccccc1)Nc1cc(NO)cc([N+](=O)[O-])c1	6 µM		54	325 µM	> 75 µM		
O=C(Cc1ccccc1)Nc1ccccc1O	13 µM		40	525 µM	> 150 µM		
N#Cc1cccc(NC(=O)Cc2ccccc2)c1	6.5 µM		>92	> 600 µM	> 150 µM		
Nc1cc(NC(=O)Cc2ccccc2)cc([N+](=O)[O-])c1	11 µM		>55	> 600 µM	> 150 µM		
O=C(Cc1ccccc1)Nc1cc(CO)cc([N+](=O)[O-])c1	6 µM		>100	> 600 µM	> 150 µM		
Nc1ccc2oc(Cc3ccccc3)nc2c1	55 µM		>10	> 600 µM	> 150 µM		
O=C(Cc1ccccc1)Nc1cc([N+](=O)[O-])cc([N+](=O)[O-])c1	30 µM		>20	> 600 µM	> 150 µM		
Nc1cccc(NC(=O)Cc2ccccc2)c1	19 µM		>32	> 600 µM	> 150 µM		
COC(=O)c1cc(NC(=O)Cc2ccccc2)cc([N+](=O)[O-])c1	4 µM		110	440 µM	> 150 µM		
NC(=O)c1cc(NC(=O)Cc2ccccc2)cc([N+](=O)[O-])c1	3.7 µM		46	170 µM	> 75 µM		
NC(=O)c1ccc([N+](=O)[O-])cc1NC(=O)Cc1ccccc1	3 µM		108	325 µM	> 150 µM		
